# Only a selection was taken, and hits are over-represented in it overall.
# CHOP inhibitor = CHOP inhibition in unfolded protein response; CHO-K1 CHOP-promoter luciferase, tunicamycin-induced, 15-18 h; inhibition, % at 10 µM; hit rate 3.8% among 220,000;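 active = compounds that reduced the stress-induced luciferase reporter signal by more than about 70% of percent inhibition, limit read from the data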;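 note: 0% = tunicamycin plus vehicle and 100% = wells without tunicamycin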
# UPR CHOP act = activators of apoptotic arm of unfolded protein response (CHOP); CHO-CHOP luciferase reporter, UPR activation, luminescence; percent of tunicamycin response over DMSO baseline; activation, % at 10 µM; hit rate 0.34% among 330,000; AID 449763;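 active = at 10 µM dose, activation of 40% or more, normalized to positive control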;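 note: 100% = tunicamycin at 10 µg/mL and 0% = DMSO alone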
#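 Test system: CHO-CHOP cells, stable luciferase reporter of PERK-eIF2a-CHOP signalling | Quantity: 500 CHO-CHOP cells per well | Buffer or medium: F12 plus 10% serum | Compound dosing: 10 µM single point, 0.5% DMSO | Schedule: 6 h compound treatment, 37 °C | Signal: Luciferase luminescence | Control set: Tunicamycin high control, DMSO low control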
# 697 NFkB inh = lowers PMA/ionomycin-induced NF-kB signal in 697 B cells; 697 B-cell NF-kB luciferase reporter, 16 h; inhibition, % at 4 µM; hit rate 0.33% among 330,000; AID 435022; in the data active = inhibition above about 35%
# Jurkat NFkB inh = inhibitors of the PMA/ionomycin-induced NF-kB reporter in Jurkat cells. PMA/ionomycin-induced NF-kB luciferase reporter, luminescence. hit rate 0.53% among 330,000. AID 435003. inhibition, % at 4 µM; in the data active = inhibition above about 50%
# UPR XBP1 act = adaptive UPR (XBP1) activation; CHO-XBP1 luciferase reporter, IRE1-XBP1 UPR activation, luminescence; percent of tunicamycin response, DMSO as zero; activation, % at 20 µM; hit rate 0.33% among 330,000; AID 463104;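 active = versus positive control, 20 µM dose yields 30% or more activation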;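 note: 100% = tunicamycin at 10 µg/mL and 0% = DMSO only wells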
#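 Material – CHO cell line with stable XBP1 luciferase reporter · Buffer or medium – F12 plus 10% FBS · Compound – single point, 20 µM final compound, 1% DMSO · Schedule – 16-18 h cell attachment at 37 °C, then 6 h compound exposure · Signal – Steady-Glo luminescence read · Benchmarks – high control tunicamycin 10 µg/mL final, low control DMSO vehicle only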
# CHOP inh conf = confirmation of CHOP induction inhibitors. AID 504437. CHO-CHOP promoter luciferase reporter, tunicamycin-induced, luminescence. inhibition, % at 10 µM. hit rate 45% among 2,100. shares compounds with CHOP inhibitor;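 active = mean of three repeat readings of reporter signal inhibition above a set limit, cut at about 70% in these data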;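 note: 0% = tunicamycin plus vehicle and 100% = wells lacking tunicamycin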
# * hit, by the source's call; . = not tested or not shown.
SMILES,CHOP inhibitor,UPR CHOP act,697 NFkB inh,Jurkat NFkB inh,UPR XBP1 act,CHOP inh conf
Cc1ccc(NC(=O)CSc2nc3ccccc3c3nc(CCc4c(C)n[nH]c4C)nn23)cc1F,107.7*,3.1,9.2,1.9,28.3,78.6*
O=C(c1ccc(Cl)cc1)c1c[nH]c(C(=O)NNc2cccc(Cl)n2)c1,99.7*,-0.8,2.2,5.2,7.1,95.6*
CC(C)(C)c1ccc(C2CC2C(=O)N/N=C\c2ccc[nH]2)cc1 (configuration not stated),104.8*,3.9,-3.6,-8.0,3.8,94.9*
O=C(N/N=C/c1ccc(O)c2ncccc12)c1cccc(Br)c1,105.3*,1.5,-20.4,8.2,0.9,37.8
COc1ccc(C)cc1NC(=O)COC(=O)c1ccccc1SCC(=O)N1CCCC1,.,-1.6,15.3,-2.4,-2.1,.
COc1ccc(NC(=O)CSc2nnc(Cc3ccccc3)c(=O)n2N)cc1OC,.,0.6,-9.6,-11.2,1.1,.
CCN(CC)c1ccc(/C=N/NC(=S)NCc2ccccc2)c(O)c1,100.5*,-0.6,-4.4,7.8,-1.6,-65.8
COc1ccc(/C=C2/C(=O)ON=C2C)cc1Br,.,0.9,7.5,-5.6,-3.0,.
CCn1c(/N=C/c2c[nH]c3ccccc23)nc2ccccc21,59.3,3.8,30.1,11.3,2.4,.
COc1ccccc1CNC(=O)c1cccc(S(=O)(=O)N2CCCC2)c1,.,1.0,3.1,3.2,1.1,.
CNc1sc(C(=O)c2cccs2)c(N)c1-c1nc2ccccc2s1,-11.3,6.8,-37.2,-6.3,0.7,.
N#CC1=C(N)Oc2c(ccc3ccccc23)C1c1cccs1 (configuration not stated),.,1.7,-213.0,37.9,13.0,.
CCc1ccc(C2=C/C(=C/c3cccnc3)C(=O)O2)cc1,103.2*,0.4,5.9,3.5,-2.8,-59.2
Cc1nn(-c2ccc(F)cc2)c2nc(N)c(C#N)c(-c3ccc(O)c(O)c3)c12,.,4.3,-42.1,15.6,6.4,.
Oc1c(Cl)cc(Cl)cc1C1Nc2ccccc2-n2cccc21 (configuration not stated),-8.8,1.9,9.7,1.9,-2.7,.
Cc1cccc2c1NC(=O)/C2=C\C(=O)c1cccs1,110.2*,29.5,3.1,11.6,8.2,-47.9
CCN1C(=O)N/C(=C/c2ccc(C)o2)C1=O,10.9,-2.1,-5.2,-20.8,0.5,.
O=c1[nH]c(/C(Cl)=C/c2cc(Cl)ccc2O)nc2cc(Cl)ccc12,99.6*,0.8,2.5,6.6,-0.6,23.3
Cc1ccccc1C(=O)Nc1nnc(-c2cccnc2)o1,5.1,9.9,11.7,10.3,-0.3,.
Cc1ccc(O)c(NC(=O)c2noc3c2CCc2ccccc2-3)c1,107.3*,7.8,-82.3,-13.6,1.9,-96.1
Cc1ccc(-c2cc(C(=O)Nc3ccc(S(=O)(=O)N4CC(C)OC(C)C4)cc3)[nH]n2)c(O)c1 (configuration not stated),-10.2,0.9,2.4,19.7,-2.8,.
COC(=O)C(Nc1ccccc1Cl)(c1cc(C)c(O)c(C)c1)C(F)(F)F (configuration not stated),109.3*,0.5,26.5,24.9,-0.6,96.7*
O=S(=O)(NCC(Nc1ccccc1)c1ccccc1)c1ccc(Cl)cc1 (configuration not stated),101.6*,0.3,-22.4,-20.4,-2.4,32.8
CC(C)(C)C1CCc2onc(C(=O)Nc3cccc(O)c3)c2C1 (configuration not stated),109.4*,3.4,-57.3,-0.2,4.4,25.2
Cc1ccccc1/C=N/Nc1ccnc2cc(Cl)ccc12,107.0*,.,.,.,.,87.6*
SMILES,CHOP inhibitor,UPR CHOP act,697 NFkB inh,Jurkat NFkB inh,UPR XBP1 act,CHOP inh conf
COC(=O)C1CCN(C(=O)/C=C/c2ccc3c(c2)OCO3)CC1,.,4.8,-100.1,-20.0,-0.3,.
CC(C)c1ccc2c(c1)C1(NN=C(c3ccccc3)S1)C(=O)N2 (configuration not stated),104.5*,30.6,-60.2,-50.3,8.6,105.8*
Cc1onc(-c2c(Cl)cccc2Cl)c1C(=O)Nc1nccs1,.,2.2,8.4,1.3,-3.3,.
O=c1c2ccccc2nc2c3ccccc3c3nncn3n12,42.0,.,.,.,.,.
CC(=O)Nc1ccc(N(C(=O)Cc2cccs2)C(C(=O)NC2CCCC2)c2ccncc2)cc1 (configuration not stated),.,-0.8,-27.1,-14.4,3.1,.
OC1(c2cccc(C(F)(F)F)c2)CCN(c2ncnc3c2[nH]c2ccc(F)cc23)CC1,.,.,.,.,.,101.6*
O=C(Nc1ccc(F)cc1)c1ccccc1Oc1ccc(C(F)(F)F)cc1[N+](=O)[O-],106.1*,-0.1,16.2,-6.6,-2.8,12.2
COc1ccccc1N1CCN(C(=O)CCc2nnc3ccc(N4CCC(C)CC4)nn23)CC1,.,2.9,0.9,19.5,-2.2,.
Cn1ncc(S(=O)(=O)Cc2ccccc2)c(Cl)c1=O,102.0*,-6.7,1.9,-3.1,-4.3,-2.6
C/C=C/Cn1c(SCCCc2ccccc2)nc2c1c(=O)[nH]c(=O)n2C,103.5*,2.1,-21.4,0.1,1.7,102.6*
COc1ccc(/C=C2/C(=O)ON=C2c2ccccc2)cc1OC,105.2*,5.1,8.6,5.3,2.4,103.8*
Cc1noc(C)c1CSCC(=O)Nc1cc(C(F)(F)F)ccc1N1CCOCC1,.,-1.5,-6.7,1.8,-1.5,.
COc1ccc(/C=N\NC(=O)c2ccccc2F)cc1COc1ccc(F)cc1,.,0.6,-17.0,24.7,-1.3,.
C/C(=C\C(=O)OCCCCCCCCC(=O)O)C[C@@H]1OC[C@H](C[C@@H]2O[C@H]2[C@@H](C)[C@H](C)O)[C@@H](O)[C@H]1O,.,-2.0,17.0,-0.5,-5.4,.
O=C(Cn1ncc2c3ccccc3n(Cc3ccccc3)c2c1=O)NCc1ccco1,96.4*,0.8,13.3,10.1,-2.4,16.1
COCCn1c(SCCCc2ccccc2)nc2c1c(=O)[nH]c(=O)n2C,-5.3,-0.9,-16.4,7.6,0.7,.
Cc1cc(Cl)n2c(nc3ccccc32)c1C#N,108.2*,.,.,.,.,132.9*
Cc1ccc(C)c(NC(=S)NNC(=O)c2csc3c2CCCC3)c1,52.5,1.6,17.9,8.9,-1.0,.
Cc1cc(C)c2c(c1)/C(=C/C(=O)c1ccc(Br)s1)C(=O)N2,109.8*,-9.4,-8.5,1.2,-9.3,53.8
O=C(CNS(=O)(=O)c1ccc(F)cc1)Nc1ccc(C(F)(F)F)cc1,63.7,1.0,-12.0,-0.2,-3.1,.
O=C(OCC(=O)N(C1CCCCC1)C1CCCCC1)c1ccc(Cl)nc1,.,-0.8,17.8,3.2,-2.8,.

# Screening data from PubChem.
